The values that follow come from ChEMBL document CHEMBL1671727, “Expression, purification, and characterization of Aspergillus fumigatus sterol 14-alpha demethylase (CYP51) isoenzymes A and B” (Antimicrob Agents Chemother, 2010).

Test [1] deals with T1, 14-alpha sterol demethylase (Neosartorya fumigata (Aspergillus fumigatus)) (UniProt Q96W81).
T1 sequence (whole entry): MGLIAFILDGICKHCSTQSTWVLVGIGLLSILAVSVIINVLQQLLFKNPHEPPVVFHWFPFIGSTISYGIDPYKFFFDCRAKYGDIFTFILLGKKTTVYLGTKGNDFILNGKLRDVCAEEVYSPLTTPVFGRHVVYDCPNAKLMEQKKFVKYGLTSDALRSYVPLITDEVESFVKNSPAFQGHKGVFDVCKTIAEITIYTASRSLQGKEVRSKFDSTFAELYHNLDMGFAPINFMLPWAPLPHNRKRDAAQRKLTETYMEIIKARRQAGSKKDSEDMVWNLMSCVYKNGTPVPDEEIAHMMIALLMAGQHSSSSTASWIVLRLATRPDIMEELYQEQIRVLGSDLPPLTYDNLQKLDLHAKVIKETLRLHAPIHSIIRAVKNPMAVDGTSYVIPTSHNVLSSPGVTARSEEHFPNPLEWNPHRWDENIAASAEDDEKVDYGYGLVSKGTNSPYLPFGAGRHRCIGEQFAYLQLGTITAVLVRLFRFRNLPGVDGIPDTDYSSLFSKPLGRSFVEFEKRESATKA
The test is described as follows: Binding affinity to Aspergillus fumigatus AF293 sterol 14-alpha demethylase isoenzyme B expressed in Escherichia coli assessed as spectral dissociation constant. The gist of the method: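 His-tagged CYP51 (Af293 sequence, codon-optimised, E. coli-expressed), cholate-solubilised and Ni-NTA purified, at 1 μM in 0.1 M Tris-HCl pH 8.1 with 25% glycerol. Azole (0.05 mg/ml DMSO stock) titrated in split 4.5 mm cuvettes, with DMSO added to the reference. Difference spectra were read at 500–350 nm. Peak-to-trough change was plotted against concentration. Kd came from Morrison (tight binding), Michaelis-Menten or Hill fits.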

The target of test [2] is T1, 14-alpha sterol demethylase (Neosartorya fumigata (Aspergillus fumigatus)). In words: Binding affinity to 1 uM recombinant Aspergillus fumigatus AF293 sterol 14-alpha demethylase isoenzyme B from Escherichia coli membrane suspension assessed as spectral dissociation constant.
The target is the same in test [3]. In words: Binding affinity to Aspergillus fumigatus AF293 sterol 14-alpha demethylase isoenzyme B expressed in Escherichia coli assessed as generation of type I difference spectrum at 4.8 uM.

The source made the active and inactive calls. No cut-off for these calls is given here.

As to `CC(C)=CCC[C@@H](C)[C@H]1CC[C@@]2(C)C3=C(CC[C@]12C)[C@@]1(C)CC[C@H](O)C(C)(C)[C@@H]1CC3`, the Ks turned out to be 8.6 µM in test [1] and 3.1 µM in test [2].

In the case of `C=C(CC[C@@H](C)[C@H]1CC[C@@]2(C)C3=C(CC[C@]12C)[C@@]1(C)CC[C@H](C)C(C)(C)C1CC3)C(C)C` (stereo not given in full), the outcome in test [3] was Active. The figures for the Ks in test [1] and in test [2] were 22.6 µM and 4.1 µM, respectively.
